# Data as given in ChEMBL document CHEMBL4393708, “Pyridinylimidazoles as dual glycogen synthase kinase 3β/p38α mitogen-activated protein kinase inhibitors” (Eur J Med Chem, 2019).
# Experiments:
# [1] = molecular target: Mitogen-activated protein kinase 14 (Homo sapiens, UniProt Q16539); assay: Inhibition of p38alpha MAPK (unknown origin) using ATF-2 as substrate after 1 hr by ELISA
# [2] = Metabolic stability in human liver microsomes assessed as parent compound remaining after 240 mins by LC-MS analysis relative to control; assay type: ADME, Microsome; details: read-out: Stability
# [3] = Metabolic stability in human liver microsomes assessed as parent compound remaining after 60 mins by LC-MS analysis relative to control; assay type: ADME, Microsome; details: read-out: Stability
# [4] = Drug metabolism in RjOrl:Swiss CD-1 mouse at 10 mg/kg, iv administered as single dose measured after 2 hrs by LC-MS relative to control; assay type: ADME, organism-based; details: in vivo
# Summary of the method: (§1)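 Adult male RjOrl:Swiss CD-1 mice got one intravenous dose of 10 mg/kg. Plasma was sampled at 10, 30 and 120 min. After the last sample the mice were sacrificed and brains dissected. Blood and brain samples were prepared and analysed by LC-MS for parent and sulfoxide metabolite; brain levels reported as ng/g.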
# [5] = molecular target: CYP2D6 (Homo sapiens, UniProt P10635); assay: Inhibition of human recombinant CYP2D6 expressed in baculovirus infected insect cells using EOMCC as substrate at 10 uM in presence of NADPH by fluorimetric analysis relative to control; assay type: ADME; details: probe EOMCC
# [6] = Solubility of the compound in PBS buffer at pH 7.8 after 1 hr by HPLC analysis; assay type: physicochemical
# [7] = system: Blood; assay: Inhibition of LPS-induced TNFalpha production in human whole blood preincubated with compound for 15 mins followed by LPS addition measured after 2.5 hrs by ELISA; assay type: functional, tissue-based
# [8] = Metabolic stability in human liver microsomes assessed as parent compound remaining after 10 mins by LC-MS analysis relative to control; assay type: ADME, Microsome; details: read-out: Stability
# [9] = molecular target: Cytochrome P450 2C19 (Homo sapiens, UniProt P33261); assay: Inhibition of human recombinant CYP2C19 expressed in baculovirus infected insect cells using EOMCC as substrate in presence of NADPH by fluorimetric analysis relative to control; assay type: ADME; details: recombinant enzyme
# [10] = Drug metabolism in human liver microsomes assessed as N-(4-(4-(4-Fluorophenyl)-2-(methylsulfinyl)-1H-imidazol-5-yl)pyridin-2-yl)cyclopropanecarboxamide metabolite formation by measuring half life by LC-MS analysis; assay type: ADME, Microsome
# Summary of the method: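 Incubation with human liver microsomes for up to 4 h. Remaining parent and sulfoxide metabolite formation were followed over time, giving a half-life for the oxidation.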
# [11] = molecular target: T1, Glycogen synthase kinase-3 beta (Homo sapiens, UniProt P49841); assay: Competitive inhibition of human recombinant full length GSK3beta using YRRAAVPPSPSLSRHSSPHQ(pS)EDEEE as substrate preincubated with enzyme for 10 mins followed by substrate and 25 uM ATP addition measured after 60 mins by ADP-Glo luminescence assay
# Summary of the method: (§2)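 Compounds in serial dilutions were preincubated with kinase for 10 min at rt. Substrate/ATP was then added and the reaction ran 60 min at rt. ADP-Glo reagent 60 min, detection reagent 30 min, then luminescence read (500 ms integration).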
# [12] = molecular target: T1, Glycogen synthase kinase-3 beta; assay: Competitive inhibition of human recombinant full length GSK3beta using YRRAAVPPSPSLSRHSSPHQ(pS)EDEEE as substrate preincubated with enzyme for 10 mins followed by substrate and 500 uM ATP addition measured after 60 mins by ADP-Glo luminescence assay
# Summary of the method: as §2, with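 “Recombinant human GSK3β at 0.58 ng/µL with 0.2 µg/µL substrate G50-58; ATP at 25 µM, 100 µM or 500 µM, each as its line states. Compounds” for “Compounds”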
# [13] = Metabolic stability in human liver microsomes assessed as parent compound remaining after 20 mins by LC-MS analysis relative to control; assay type: ADME, Microsome; details: read-out: Stability
# [14] = molecular target: T1, Glycogen synthase kinase-3 beta; assay: Competitive inhibition of human recombinant full length GSK3beta using YRRAAVPPSPSLSRHSSPHQ(pS)EDEEE as substrate preincubated with enzyme for 10 mins followed by substrate and 100 uM ATP addition measured after 60 mins by ADP-Glo luminescence assay
# Summary of the method: as §2, with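 “Recombinant human GSK3β at 0.58 ng/µL with 0.2 µg/µL substrate G50-58; ATP at 25 µM, 100 µM or 500 µM, each as its line states. Compounds” for “Compounds”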
# [15] = molecular target: Glycogen synthase kinase-3 alpha (Homo sapiens, UniProt P49840); assay: Inhibition of human recombinant full length GSK3alpha using YRRAAVPPSPSLSRHSSPHQ(pS)EDEEE as substrate preincubated with enzyme for 10 mins followed by substrate and 25 uM ATP addition measured after 60 mins by ADP-Glo luminescence assay
# Summary of the method: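 Recombinant human GSK3α at 0.50 ng/µL, 25 µM ATP, 0.2 µg/µL substrate G50-58, serial compound dilutions. Kinase was preincubated with compound 10 min at rt, then run 60 min at rt after substrate/ATP addition. ADP-Glo reagent 60 min, detection reagent 30 min, luminescence read. Uninhibited-kinase and ATP/substrate-only controls were included.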
# [16] = Metabolic stability in human liver microsomes assessed as parent compound remaining after 120 mins by LC-MS analysis relative to control; assay type: ADME, Microsome; details: read-out: Stability
# [17] = molecular target: CYP2C9 (Homo sapiens, UniProt P11712); assay: Inhibition of human recombinant CYP2C9 expressed in baculovirus infected insect cells using OOMR as substrate at 10 uM in presence of NADPH by fluorimetric analysis relative to control; assay type: ADME; details: probe OOMR
# [18] = Metabolic stability in human liver microsomes assessed as parent compound remaining after 30 mins by LC-MS analysis relative to control; assay type: ADME, Microsome; details: read-out: Stability
# [19] = Metabolic stability in human liver microsomes assessed as parent compound remaining after 180 mins by LC-MS analysis relative to control; assay type: ADME, Microsome; details: read-out: Stability
# [20] = molecular target: hERG (KCNH2) (Homo sapiens, UniProt Q12809); assay: Inhibition of tracer Red binding to human ERG expressed in membranes at 10 uM after 4 hrs by fluorescence polarization assay relative to control; details: membranes expressing human ERG, probe tracer Red
# [21] = molecular target: CYP1A2 (Homo sapiens, UniProt P05177); assay: Inhibition of human recombinant CYP1A2 expressed in baculovirus infected insect cells using 3-cyano-7-ethoxycoumarin as substrate at 10 uM in presence of NADPH by fluorimetric analysis relative to control; assay type: ADME; details: probe 3-cyano-7-ethoxycoumarin
# [22] = Drug metabolism in RjOrl:Swiss CD-1 mouse assessed as ratio of compound to N-(4-(4-(4-Fluorophenyl)-2-(methylsulfinyl)-1H-imidazol-5-yl)pyridin-2-yl)cyclopropanecarboxamide metabolite level at 10 mg/kg, iv administered as single dose measured after 10 mins by LC-MS analysis; assay type: ADME, organism-based; details: in vivo; summary of the method: as §1
# [23] = molecular target: CYP3A4 (Homo sapiens, UniProt P08684); assay: Inhibition of human recombinant CYP3A4 expressed in baculovirus infected insect cells using BOMR as substrate at 10 uM in presence of NADPH by fluorimetric analysis relative to control; assay type: ADME; details: probe BOMR
# Chain of CYP3A4 (P08684 whole entry): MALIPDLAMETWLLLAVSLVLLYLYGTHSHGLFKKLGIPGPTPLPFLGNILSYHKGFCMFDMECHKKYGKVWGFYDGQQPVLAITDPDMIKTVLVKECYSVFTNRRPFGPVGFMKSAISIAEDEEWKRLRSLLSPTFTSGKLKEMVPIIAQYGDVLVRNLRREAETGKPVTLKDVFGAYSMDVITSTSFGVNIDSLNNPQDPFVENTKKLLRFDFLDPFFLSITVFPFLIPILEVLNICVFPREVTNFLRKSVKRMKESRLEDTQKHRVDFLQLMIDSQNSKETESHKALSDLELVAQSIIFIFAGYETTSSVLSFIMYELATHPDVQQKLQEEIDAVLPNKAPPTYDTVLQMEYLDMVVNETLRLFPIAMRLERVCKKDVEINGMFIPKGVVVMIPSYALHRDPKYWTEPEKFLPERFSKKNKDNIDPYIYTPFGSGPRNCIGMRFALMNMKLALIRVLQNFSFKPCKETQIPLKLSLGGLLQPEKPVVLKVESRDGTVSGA
# T1 sequence (P49841 whole entry): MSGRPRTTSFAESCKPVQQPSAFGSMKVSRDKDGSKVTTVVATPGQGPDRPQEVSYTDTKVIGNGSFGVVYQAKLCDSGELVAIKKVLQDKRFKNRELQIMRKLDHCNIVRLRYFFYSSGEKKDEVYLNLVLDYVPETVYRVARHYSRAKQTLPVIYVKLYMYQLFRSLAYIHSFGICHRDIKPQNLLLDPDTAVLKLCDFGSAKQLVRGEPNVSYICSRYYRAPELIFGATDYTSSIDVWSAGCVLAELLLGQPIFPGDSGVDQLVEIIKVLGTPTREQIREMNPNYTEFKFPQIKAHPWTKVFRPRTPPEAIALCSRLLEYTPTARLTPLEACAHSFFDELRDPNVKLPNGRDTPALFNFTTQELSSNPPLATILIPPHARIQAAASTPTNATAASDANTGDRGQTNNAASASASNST
# Chain of CYP2C9 (P11712 whole entry): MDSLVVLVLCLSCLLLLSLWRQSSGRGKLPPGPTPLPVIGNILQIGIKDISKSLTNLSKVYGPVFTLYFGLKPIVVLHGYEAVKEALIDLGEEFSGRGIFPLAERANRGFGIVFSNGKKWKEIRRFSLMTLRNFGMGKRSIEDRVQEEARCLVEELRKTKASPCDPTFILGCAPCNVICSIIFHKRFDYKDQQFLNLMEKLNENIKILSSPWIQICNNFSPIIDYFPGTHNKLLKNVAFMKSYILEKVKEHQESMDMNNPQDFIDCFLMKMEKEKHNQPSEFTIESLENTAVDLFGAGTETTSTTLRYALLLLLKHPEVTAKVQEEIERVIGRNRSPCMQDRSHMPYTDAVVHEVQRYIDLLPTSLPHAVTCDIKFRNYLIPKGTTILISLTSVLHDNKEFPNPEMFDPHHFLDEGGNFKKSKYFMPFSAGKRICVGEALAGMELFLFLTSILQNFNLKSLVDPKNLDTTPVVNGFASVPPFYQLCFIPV
# Chain of CYP2D6 (P10635 whole entry): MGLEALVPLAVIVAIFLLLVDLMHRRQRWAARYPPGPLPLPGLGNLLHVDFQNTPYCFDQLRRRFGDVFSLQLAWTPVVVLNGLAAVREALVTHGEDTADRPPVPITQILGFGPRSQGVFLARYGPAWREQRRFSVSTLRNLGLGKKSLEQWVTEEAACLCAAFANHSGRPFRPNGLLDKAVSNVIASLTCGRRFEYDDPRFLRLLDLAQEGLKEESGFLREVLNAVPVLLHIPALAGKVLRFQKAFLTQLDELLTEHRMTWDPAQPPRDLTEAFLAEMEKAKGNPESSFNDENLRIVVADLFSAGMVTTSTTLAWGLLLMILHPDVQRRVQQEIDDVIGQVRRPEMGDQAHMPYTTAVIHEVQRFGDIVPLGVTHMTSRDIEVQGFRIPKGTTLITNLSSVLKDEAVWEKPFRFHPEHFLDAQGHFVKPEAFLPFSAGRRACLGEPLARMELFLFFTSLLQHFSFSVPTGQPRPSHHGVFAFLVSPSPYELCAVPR
# Chain of hERG (KCNH2) (Q12809 whole entry): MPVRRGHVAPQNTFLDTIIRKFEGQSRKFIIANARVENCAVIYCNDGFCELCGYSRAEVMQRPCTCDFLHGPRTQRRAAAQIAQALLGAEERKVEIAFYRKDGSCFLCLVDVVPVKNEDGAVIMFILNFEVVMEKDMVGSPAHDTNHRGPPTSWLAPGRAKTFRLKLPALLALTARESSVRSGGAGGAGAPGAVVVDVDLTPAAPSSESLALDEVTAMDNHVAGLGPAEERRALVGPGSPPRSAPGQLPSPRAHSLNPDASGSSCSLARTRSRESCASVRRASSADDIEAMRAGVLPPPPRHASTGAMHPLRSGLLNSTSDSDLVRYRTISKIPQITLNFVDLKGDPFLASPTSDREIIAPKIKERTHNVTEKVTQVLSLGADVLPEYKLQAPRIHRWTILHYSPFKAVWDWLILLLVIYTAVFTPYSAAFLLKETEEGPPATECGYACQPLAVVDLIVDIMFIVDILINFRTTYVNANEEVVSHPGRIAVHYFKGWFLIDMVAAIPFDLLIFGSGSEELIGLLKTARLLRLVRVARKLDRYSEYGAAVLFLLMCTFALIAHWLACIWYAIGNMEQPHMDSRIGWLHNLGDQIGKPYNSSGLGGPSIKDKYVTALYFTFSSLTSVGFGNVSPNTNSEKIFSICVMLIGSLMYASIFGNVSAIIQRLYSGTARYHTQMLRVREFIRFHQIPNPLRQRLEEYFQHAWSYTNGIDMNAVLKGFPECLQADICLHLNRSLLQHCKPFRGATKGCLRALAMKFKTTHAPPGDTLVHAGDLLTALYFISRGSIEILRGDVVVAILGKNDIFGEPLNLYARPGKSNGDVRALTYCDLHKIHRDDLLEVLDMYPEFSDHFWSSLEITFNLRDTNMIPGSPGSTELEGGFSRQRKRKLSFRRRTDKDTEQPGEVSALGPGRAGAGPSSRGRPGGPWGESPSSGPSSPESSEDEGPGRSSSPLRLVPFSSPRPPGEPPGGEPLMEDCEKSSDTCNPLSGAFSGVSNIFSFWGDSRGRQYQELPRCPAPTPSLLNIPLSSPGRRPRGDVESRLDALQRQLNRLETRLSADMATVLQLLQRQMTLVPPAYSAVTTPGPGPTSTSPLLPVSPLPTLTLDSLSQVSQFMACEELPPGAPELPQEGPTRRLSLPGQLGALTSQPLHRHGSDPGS
# Chain of Glycogen synthase kinase-3 alpha (P49840 whole entry): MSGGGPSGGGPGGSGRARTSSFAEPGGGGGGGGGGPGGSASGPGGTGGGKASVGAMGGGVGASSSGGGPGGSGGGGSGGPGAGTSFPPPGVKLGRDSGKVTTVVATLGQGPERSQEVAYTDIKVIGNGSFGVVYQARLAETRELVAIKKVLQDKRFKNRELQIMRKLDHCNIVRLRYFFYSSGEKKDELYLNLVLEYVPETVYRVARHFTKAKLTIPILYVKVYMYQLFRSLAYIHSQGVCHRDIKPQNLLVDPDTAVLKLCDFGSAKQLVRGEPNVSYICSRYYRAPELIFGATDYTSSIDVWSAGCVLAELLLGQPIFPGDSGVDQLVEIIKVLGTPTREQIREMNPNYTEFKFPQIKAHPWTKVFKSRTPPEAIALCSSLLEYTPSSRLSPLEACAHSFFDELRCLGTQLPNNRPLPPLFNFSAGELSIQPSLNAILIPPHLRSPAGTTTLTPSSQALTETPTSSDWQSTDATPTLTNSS
# Chain of Mitogen-activated protein kinase 14 (Q16539 whole entry): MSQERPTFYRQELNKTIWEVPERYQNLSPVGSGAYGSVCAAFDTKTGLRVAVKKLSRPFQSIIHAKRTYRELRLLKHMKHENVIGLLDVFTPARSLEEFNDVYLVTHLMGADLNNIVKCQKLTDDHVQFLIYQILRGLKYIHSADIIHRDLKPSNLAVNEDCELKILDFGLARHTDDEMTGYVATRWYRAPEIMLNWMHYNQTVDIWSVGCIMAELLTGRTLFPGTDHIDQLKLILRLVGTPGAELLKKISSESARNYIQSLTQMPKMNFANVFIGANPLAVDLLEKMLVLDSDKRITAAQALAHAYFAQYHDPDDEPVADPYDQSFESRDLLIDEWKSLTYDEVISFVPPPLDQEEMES
# Chain of CYP1A2 (P05177 whole entry): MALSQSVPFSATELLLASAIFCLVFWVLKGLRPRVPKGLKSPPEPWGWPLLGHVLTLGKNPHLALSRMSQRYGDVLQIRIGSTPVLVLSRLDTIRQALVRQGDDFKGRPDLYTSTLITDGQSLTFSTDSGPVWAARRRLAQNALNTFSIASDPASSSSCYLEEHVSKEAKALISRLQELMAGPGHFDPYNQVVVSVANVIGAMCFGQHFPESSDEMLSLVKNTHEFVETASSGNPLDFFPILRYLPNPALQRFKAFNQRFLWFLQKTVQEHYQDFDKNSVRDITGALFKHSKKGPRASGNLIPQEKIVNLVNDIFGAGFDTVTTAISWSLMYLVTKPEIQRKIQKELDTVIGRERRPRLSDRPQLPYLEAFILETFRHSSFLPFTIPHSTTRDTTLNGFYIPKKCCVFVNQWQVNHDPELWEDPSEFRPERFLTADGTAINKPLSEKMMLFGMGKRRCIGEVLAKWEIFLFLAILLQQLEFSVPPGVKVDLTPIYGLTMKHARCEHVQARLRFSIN
# Chain of Cytochrome P450 2C19 (P33261 whole entry): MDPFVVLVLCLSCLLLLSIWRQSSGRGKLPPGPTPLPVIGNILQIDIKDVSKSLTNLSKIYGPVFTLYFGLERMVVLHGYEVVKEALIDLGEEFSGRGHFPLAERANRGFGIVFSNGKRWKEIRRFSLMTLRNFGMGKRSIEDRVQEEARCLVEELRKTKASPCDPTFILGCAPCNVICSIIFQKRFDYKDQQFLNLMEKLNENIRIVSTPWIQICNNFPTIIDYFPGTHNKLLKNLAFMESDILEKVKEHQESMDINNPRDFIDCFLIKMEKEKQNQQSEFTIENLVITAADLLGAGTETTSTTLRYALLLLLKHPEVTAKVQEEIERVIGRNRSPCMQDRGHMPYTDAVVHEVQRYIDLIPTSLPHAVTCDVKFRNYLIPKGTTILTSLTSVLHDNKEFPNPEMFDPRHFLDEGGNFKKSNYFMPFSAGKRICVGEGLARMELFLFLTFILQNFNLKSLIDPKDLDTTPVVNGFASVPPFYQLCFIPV
smiles,measurement,setting,value
CSc1nc(-c2ccc(F)cc2)c(-c2ccnc(NC(=O)C3CC3)c2)[nH]1,IC50,[1],24 nM
same,remaining at 4 h,[2],44%
same,remaining at 1 h,[3],81.8%
same,Drug metabolism,[4],Metabolite_Detected
same,inhibition at 10 µM,[5],14.6%
same,solubility at 1 h,[6],51 µg/mL
same,IC50,[7],541 nM
same,remaining at 10 min,[8],98.8%
same,inhibition (INH),[9],56.1%
same,t1/2,[10],3.17 h
same,IC50,[11],18.5 to 40 nM
same,IC50,[12],423 nM
same,remaining at 20 min,[13],97.9%
same,IC50,[14],174 nM
same,IC50,[15],300 nM
same,remaining at 2 h,[16],65.9%
same,inhibition at 10 µM,[17],77.7%
same,remaining at 0.5 h,[18],89.6%
same,remaining at 3 h,[19],52.1%
same,"inhibition at 4 h, 10 µM",[20],30.1%
same,inhibition at 10 µM,[21],88.4%
same,Ratio,[22],0.5
same,inhibition at 10 µM,[23],75.6%
